TAAR1 ag: human TAAR1 agonists, primary screen, Fluo-8 calcium fluorescence, CHO RD-HGA16 cells. Trace amine-associated receptor 1 (Homo sapiens), Q96RJ0. 360,000 tested, 0.99% active. AID 624467, 2012. vehicle wells 0%, saturating PEA agonist 100%. activation, % at 3 µM;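 active means activation above the mean activation of all test compounds in the run plus 3 SD, cut at about 38% in these data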
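Signal – calcium-sensitive Fluo-8 signal, excitation 470-495, emission 515-575 nm · System – RD-HGA16 (CHO) cells co-expressing Gα16 and hTAAR1 · Incubation – 17-24 h seeding, 75 min 37 °C dye, 30 min RT · Compound dosing – 3 µM single concentration · Repeats – no replicates (n 1)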
OX1R antag-1: antagonists of human orexin 1 receptor (OX1R); inhibition, % at 6.6 µM; OX1R-expressing cells, FRET antagonist read-out; 330,000 tested, 1.8% active; in the data active means inhibition mostly above about 38%, no sharp cut-off; inactive means mostly below about 40%;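 further: 0% = agonist challenge alone and 100% = reference antagonist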
NTR1 agonist: agonists of human NTR1, primary screen, imaging, U2OS cells, beta-arrestin-GFP, high content | NTR1-U2OS beta-arrestin-GFP spot imaging, agonist mode | AID 493036, 2011 | activation, % at 20 µM | 330,000 tested, 0.17% active | Neurotensin receptor type 1 (Homo sapiens), P30989;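 active means activation at or above 40% of the spot to cytoplasm intensity ratio, with at least 20 cells analyzed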;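 further: 0% = DMSO without peptide and 100% = 100 nM NTR1 peptide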
Target sequence (P30989 whole entry, looked up): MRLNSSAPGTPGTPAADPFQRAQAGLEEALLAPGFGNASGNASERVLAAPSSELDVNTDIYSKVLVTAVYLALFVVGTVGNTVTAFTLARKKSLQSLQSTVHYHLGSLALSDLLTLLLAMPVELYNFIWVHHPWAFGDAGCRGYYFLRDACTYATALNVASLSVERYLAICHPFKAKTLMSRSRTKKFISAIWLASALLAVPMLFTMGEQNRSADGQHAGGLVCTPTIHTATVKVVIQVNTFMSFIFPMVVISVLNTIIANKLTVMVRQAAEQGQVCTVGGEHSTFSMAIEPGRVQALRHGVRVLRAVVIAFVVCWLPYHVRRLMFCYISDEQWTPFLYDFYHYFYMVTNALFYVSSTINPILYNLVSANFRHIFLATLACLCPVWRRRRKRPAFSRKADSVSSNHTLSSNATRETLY
OX1R antag-2: OX1R (HCRTR1) antagonists, primary screen, fluorescence, CHO/OX1R cells, Fluo-8 calcium, orexin A; Fluo-8 calcium fluorescence; 330,000 tested, 0.43% active; inhibition, % at 5 µM;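 active means inhibition above its plate's threshold, mean inhibition of all tested compounds on the plate plus 3 SD, cut at about 37% in these data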;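 further: 0% = orexin A challenge wells and 100% = SB-334867-A antagonist wells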
TAAR1 antag: human TAAR1 antagonists, primary screen, Fluo-8 calcium fluorescence, CHO RD-HGA16 cells. Trace amine-associated receptor 1 (Homo sapiens), Q96RJ0. antagonist. inhibition, % at 3 µM. 360,000 tested, 1.5% active. AID 624466, 2012;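 active means inhibition above a per-plate cutoff, the mean inhibition of test compounds on that plate plus 3 SD, cut at about 49% in these data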;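 further: 0% = DMSO plus EC80 beta-PEA response and 100% = DMSO alone without agonist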
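test system = CHO RD-HGA16 cells bearing hTAAR1 | replication = singlicate | controls = DMSO-only wells and EC80 β-PEA-stimulated wells | reagent = EC80 β-phenethylamine stimulus | read-out basis = percent inhibition of PEA-evoked calcium signal, max/basal emission ratio | schedule = seeding 17-24 h prior, 75-min 37 °C, 30-min RT dye loading | signal = kinetic Fluo-8 calcium fluorescence measurement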
CHO parental Ca: ATP-evoked calcium signal inhibitors, parental CHO, primary screen, counter-screen for OX1R antagonist project, cell-based, fluorescence, Fluo-8 calcium dye; parental CHO-K1, ATP-induced calcium, Fluo-8 fluorescence; inhibition, % at 5.6 µM; 330,000 tested, 0.63% active;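 active means inhibition above that plate's mean sample inhibition plus 3 SD, cut at about 26% in these data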;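 further: 0% = ATP-challenged DMSO wells and 100% = DMSO wells without ATP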
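Assay system – parental CHO cells · Reagent – ATP stimulus · Detection – intracellular calcium via Fluo-8 no-wash fluorescent dye · Evaluation – percent inhibition of ATP-evoked calcium rise, normalized to controls · Controls – ATP wells versus no-ATP DMSO wells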
nonsel antag count: nonselective antagonists in TAAR1 counter-screen cells, counter-screen for hTAAR1 antagonist project, cell-based, fluorescence, calcium; shares compounds with TAAR1 antag; counterscreen cell line, antagonist mode; inhibition, % at 3 µM; 2,400 tested, 77% active; in the data active means inhibition above about 22%;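 further: CHO-Ga16 host cells stimulated with ATP at an EC80 level; 0% = agonist EC80 plus vehicle and 100% = vehicle without agonist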
TAAR1 ant conf: human TAAR1 antagonists, retest of hits, confirmation, cell-based, fluorescence | shares compounds with TAAR1 antag | TAAR1-expressing cells, fluorescence antagonist read-out | inhibition, % at 3 µM | 2,400 tested, 40% active | AID 651785, 2012; in the data active means inhibition above about 49%;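 further: CHO-Ga16 host cells challenged with agonist PEA near its EC80; 0% = agonist at EC80 plus vehicle and 100% = vehicle with no agonist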
Ga16 nonsel ag: calcium activation in Ga16-expressing cells, counter-screen for TAAR1 antagonist project, cell-based, fluorescence | shares compounds with TAAR1 antag | agonist counterscreen | activation, % at 3 µM | 2,400 tested, 18% active; in the data active means activation above about 12%;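 further: 0% = vehicle wells and 100% = saturating stimulus response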
TAAR1 ag count: TAAR1 activation by candidate antagonists – cell-based, fluorescence, counter-screen for TAAR1 antagonist project. AID 651955, 2012. hTAAR1 cell line, agonist mode. shares compounds with TAAR1 antag. 2,400 tested, 2% active. activation, % at 3 µM; in the data active means activation above about 37%;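 further: CHO cells stably expressing TAAR1 with calcium dye readout; 0% = DMSO vehicle and 100% = full agonist response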
* hit, by the source's call; . = not tested or not shown. In the library only some 4% were active in any assay of this set; here they are far more common.

SMILES	TAAR1 ag	OX1R antag-1	NTR1 agonist	OX1R antag-2	TAAR1 antag	CHO parental Ca	nonsel antag count	TAAR1 ant conf	Ga16 nonsel ag	TAAR1 ag count
CC(C)C[C@@H]1NC(=O)[C@H](Cc2ccccc2)N(C)C(=O)[C@H](C)NC(=O)c2ccccc2NC(=O)[C@H](Cc2ccc(O)cc2)N(C)C1=O	10	10	5	-18	70*	-15	32*	52*	8	8
O=P(Oc1ccccc1)(Oc1ccccc1)C(O)c1ccccc1 (stereo not drawn)	11	34	-2	-17	0	-12	.	.	.	.
COC(=O)c1ccc(CN2CCN(Cc3ccccc3)CC2)cc1	6	12	0	-10	-1	-10	.	.	.	.
COc1ccc(-n2nnnc2C(C2CC2)N2CCC(n3c(=O)[nH]c4ccccc43)CC2)cc1 (stereo not drawn)	32	.	.	.	72*	.	19	51*	11	18
COc1cccc(NP(=O)(Oc2ccccc2)Oc2ccccc2)c1	6	28	4	-16	72*	-27	27*	49*	8	7
O=c1[nH]c2ccccc2n1C1CCN(C(c2cc3ccccc3o2)c2nnnn2Cc2ccccc2)CC1 (stereo not drawn)	12	.	.	.	62*	.	28*	53*	7	12
CCOC(=O)CC(SP1(=S)OCC2(CC=CCC2)CO1)C(=O)OCC (stereo not drawn)	8	.	.	.	70*	.	39*	61*	9	7
Cc1c(C)c2ccc(OCC(=O)N3CCC(C(=O)O)(c4ccccc4)CC3)c(C)c2oc1=O	2	11	4	-12	4	-13	.	.	.	.
CCCCn1nnnc1C(CC)N1CCC2(CC1)C(=O)NCN2c1ccccc1 (stereo not drawn)	3	.	.	.	-2	.	.	.	.	.
CN1CCN(CC(=O)Nc2ccc([N+](=O)[O-])cc2C(=O)c2ccccc2)CC1	5	31	-1	-35	104*	1	2	-1	1	4
O=c1[nH]c2ccccc2n1C1CCN(Cc2ccc(-c3[nH]c4cc5ncnc5cc4nc3-c3ccccc3)cc2)CC1	5	.	.	.	67*	.	21	40	6	12
COc1cccc(C(=O)NCCN2CCC3(CC2)C(=O)NCN3c2ccccc2)c1	10	.	.	.	5	.	.	.	.	.
COc1cc(CC2(CCc3ccncc3)C(=O)NC(=O)NC2=O)cc(OC)c1OC	3	10	0	-9	0	4	.	.	.	.
COc1ccc(-n2nnnc2C(c2cccs2)N2CCC(n3c(=O)[nH]c4ccccc43)CC2)cc1 (stereo not drawn)	12	.	.	.	71*	.	18	46	8	26
CN1CCc2c(C#N)c(Cl)nc(Cl)c2C1	1	18	0	-3	2	-12	.	.	.	.
O=c1[nH]c2ccccc2n1C1CCN(C(c2cccs2)c2nnnn2-c2ccc3c(c2)OCCO3)CC1 (stereo not drawn)	23	.	.	.	59*	.	16	42	9	28
